Experimental data: PMC3040319 (Pharmaceutical Research, 2010)

Legend:
mouse Oct1 = molecular target: T1, mouse Oct1 (Mus musculus, UniProt O08966); assay: Cellular accumulation of platinum in HEK-mOct1 cells; assay type: in vitro ADME; settings: 10 μM, 1 h
T1 sequence (O08966 1-556): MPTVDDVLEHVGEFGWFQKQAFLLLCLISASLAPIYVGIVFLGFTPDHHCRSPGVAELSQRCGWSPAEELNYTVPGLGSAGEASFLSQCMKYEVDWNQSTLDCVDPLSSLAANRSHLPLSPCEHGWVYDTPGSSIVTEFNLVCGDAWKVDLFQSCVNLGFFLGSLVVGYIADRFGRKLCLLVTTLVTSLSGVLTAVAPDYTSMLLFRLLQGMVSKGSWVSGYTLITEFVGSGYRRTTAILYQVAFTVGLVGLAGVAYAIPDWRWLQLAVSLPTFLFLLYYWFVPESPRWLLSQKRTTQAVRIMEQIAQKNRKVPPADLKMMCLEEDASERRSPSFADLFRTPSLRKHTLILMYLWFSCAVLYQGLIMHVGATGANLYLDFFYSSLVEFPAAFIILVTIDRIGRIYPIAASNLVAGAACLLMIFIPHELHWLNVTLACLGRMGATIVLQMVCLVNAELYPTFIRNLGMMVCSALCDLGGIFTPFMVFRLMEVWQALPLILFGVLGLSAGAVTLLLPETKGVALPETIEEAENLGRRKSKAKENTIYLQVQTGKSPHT
How it was run: (§1)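 HEK293 cells stably carrying full-length mouse Oct1 cDNA in pcDNA5/FRT, selected with hygromycin B; the human OCT1 line's construct is not described. Cells grown in DMEM H21 with 10% FBS at 37°C, 5% CO2. Exposed to 10 μM test compound in serum-free medium for 1 h, then washed 3× with ice-cold PBS. Digested in 70% nitric acid at 65°C for ≥2.5 h. Pt measured by ICP-MS, normalised to BCA protein.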

HEK-MOCK cells = assay: Cellular accumulation of platinum in HEK-MOCK cells; assay type: in vitro ADME, human; settings: 10 μM, 1 h
How it was run: as §1

Kim-1 = assay: Renal Kim-1 mRNA by qRT-PCR in the CDPCP toxicity study; assay type: in vivo, mouse; settings: i.v. once weekly for 3 weeks
How it was run: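 Same weekly ×3 tail-vein regimen with saline controls; kidneys were harvested 24 h after the last dose. Kidney RNA was extracted with Trizol and DNase I-treated, then reverse-transcribed. Taqman qRT-PCR for Kim-1 used GAPDH as internal control: 95°C 20 s, then 40 cycles of 95°C 3 s and 60°C 30 s. Results expressed as fold over saline.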

SMILES: [NH3+][Pt-2]([NH3+])([Cl])[n+]1ccccc1 (stereo not drawn) [CDPCP, cis-diammine(pyridine)chloroplatinum(II)]
- uptake of platinum (mouse Oct1; HEK-mOct1 cells): 1470 ± 66.6 pmol/mg protein/hr
- uptake of platinum, fold greater than in HEK-MOCK cells (mouse Oct1; HEK-mOct1 vs HEK-MOCK): 53 fold
- uptake of platinum (HEK-MOCK cells): 27.4 ± 7.43 pmol/mg protein/hr
- renal mRNA levels of Kim-1, fold over saline control (Kim-1; Oct1+/+ mice): 19.3 fold
- renal mRNA levels of Kim-1, fold over saline control (Kim-1; Oct1-/- mice): 117 fold
